Source: PubChem (several laboratories)
Hits are enriched below; roughly 3.4% of the tested compounds scored in any of these assays.
UCH37 DUB inh: inhibitors of human UCH37 deubiquitinase, primary screen, biochemical, Ub-AMC cleavage, fluorescence; Ubiquitin carboxyl-terminal hydrolase isozyme L5 (Homo sapiens), Q9Y5K5; purified proteasome/UCH37; inhibition, % (concentration not given with the values); hit rate 0.33% among 330,000; AID 588478, 2011;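 active means mean inhibition over replicate wells above about 20%, limit read from the data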;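 further: 0% = compound-free wells with enzyme and 100% = wells lacking proteasome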
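Test system – human UCH37 enzyme supplied as purified proteasome complex · Incubation – 30 min preincubation with enzyme, 25 min cleavage at room temperature · Detection – AMC fluorescence from Ub-AMC cleavage, excitation 355 nm, emission 460 nm · Benchmarks – no-proteasome wells (full inhibition) and compound-free wells (no inhibition)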
A3G deaminase: APOBEC3G DNA deaminase inhibitors, primary screen, biochemical, fluorescence, single-stranded DNA substrate, uHTS. DNA dC->dU-editing enzyme APOBEC-3G (Homo sapiens), Q9HC16. recombinant A3G, ssDNA deamination FAM/TAMRA fluorescence. inhibition, % at 20 µM. hit rate 0.28% among 330,000. AID 493012, 2011;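 active means inhibition of at least 40% at 20 µM, with no more than 30% in the related APOBEC3A deaminase screen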;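 further: plate controls were DMSO wells with A3G for no effect and wells lacking A3G enzyme for full effect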
Arrestin-AP2 inh: inhibitors of beta-arrestin/AP2 binding, primary screen, biochemical, GPCR trafficking, flow cytometry | beta-arrestin 1 C-terminal peptide binding to AP2 beta2-adaptin appendage (human) | FITC-arrestin peptide / GST-AP2 beads; AP2 beta2 appendage carries R879A mutation | inhibition, % at 10 µM | hit rate 0.31% among 340,000;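 active means inhibition above a set limit, near 3 SD of compounds lacking own fluorescence, cut at about 54% in these data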;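 further: plate controls were DMSO wells for no effect and 5 µM unlabelled arrestin peptide for full effect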
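Assay system: GST-AP2 R879A bound to glutathione beads, E. coli-expressed; Medium: PBS with 0.05% Tween 20 and 0.1% BSA; Also added: fluorescein-tagged arrestin peptide at 50 nM final; Timing: 12 min plus 1 h, RT; Measured by: flow cytometry, FL1 (488/535 nm); Evaluation: percent drop in bead-associated FITC signal.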
APOBEC3A inh: APOBEC3A ssDNA deaminase inhibitors, primary screen, selectivity assay for APOBEC3G inhibitor project, biochemical, FAM/TAMRA oligo cleavage fluorescence | inhibition, % at 20 µM | AID 493011, 2011 | hit rate 0.41% among 330,000 | DNA dC->dU-editing enzyme APOBEC-3A (Homo sapiens), P31941 | recombinant A3A, FAM/TAMRA ssDNA deamination fluorescence;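 active means at least 40% inhibition at 20 µM here, with at most 30% in a related deaminase screen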;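 further: plate controls were A3A with DMSO for no effect and wells lacking A3A enzyme for full effect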
Target sequence (P31941 whole entry, looked up): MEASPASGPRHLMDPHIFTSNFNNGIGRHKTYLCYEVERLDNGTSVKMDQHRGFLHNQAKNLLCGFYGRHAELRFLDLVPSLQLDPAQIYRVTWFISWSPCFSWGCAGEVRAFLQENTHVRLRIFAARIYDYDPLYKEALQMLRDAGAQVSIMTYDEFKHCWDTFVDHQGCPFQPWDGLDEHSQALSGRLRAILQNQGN
PolyA inhibitor: polyadenylation inhibitors in yeast reporter cells, primary screen, luminescence, S. cerevisiae; S. cerevisiae SKY197-pL101 polyadenylation reporter, beta-gal luminescence; efflux-impaired pdr1/pdr3 knockout yeast; score 100 = 6 SD above DMSO; activity score, % at 12 µM; hit rate 0.02% among 300,000; AID 1875, 2009;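 active means lowest replicate activity score at least 50, where 100 means six control SD above control mean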;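 further: yeast exposed to compound for 9 h at 30 °C; higher score means more reporter readthrough which indicates perturbed polyadenylation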
AHR activator: AHR activators, primary screen, cell-based, luminescence, luciferase reporter, human; AHR-responsive luciferase reporter cells; hit rate 2.5% among 320,000; activation, % at 5 µM; AID 2796, 2010; in the data active means activation above about 47%;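 further: 0% = vehicle wells and 100% = reference agonist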
AHR act confirm: AHR activators, confirmation, cell-based, luminescence, luciferase reporter, human; shares compounds with AHR activator; activation, % at 9 µM; human cells, AHR-responsive luciferase reporter; hit rate 87% among 2,300; in the data active means activation above about 49%;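 further: HepG2 hepatoma cells carrying a DRE-driven firefly luciferase reporter; 0% = vehicle wells and 100% = reference agonist wells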
PXR counter: human PXR activators, counter-screen for AHR activator project, cell-based, luciferase luminescence; shares compounds with AHR activator; cell-based PXR reporter; activation, % at 11.6 µM; hit rate 88% among 2,300; in the data active means activation above about 11%;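 further: human hepatoma DPX-2 cells expressing full-length human PXR; 0% = DMSO and 100% = reference agonist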
Target sequence (O75469 whole entry, looked up): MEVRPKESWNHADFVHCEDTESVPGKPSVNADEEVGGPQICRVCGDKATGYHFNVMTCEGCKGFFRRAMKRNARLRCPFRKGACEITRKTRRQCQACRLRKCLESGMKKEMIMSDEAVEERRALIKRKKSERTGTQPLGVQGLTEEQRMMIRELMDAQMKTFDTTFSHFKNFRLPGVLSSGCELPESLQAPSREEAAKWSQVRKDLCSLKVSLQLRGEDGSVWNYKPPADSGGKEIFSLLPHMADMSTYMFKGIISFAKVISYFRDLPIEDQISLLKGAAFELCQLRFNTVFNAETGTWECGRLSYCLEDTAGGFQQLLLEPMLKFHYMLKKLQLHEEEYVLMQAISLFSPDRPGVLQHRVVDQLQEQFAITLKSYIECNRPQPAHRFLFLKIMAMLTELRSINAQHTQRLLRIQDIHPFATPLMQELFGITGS
An asterisk follows results filed as active; / = no result given.

SMILES	UCH37 DUB inh	A3G deaminase	Arrestin-AP2 inh	APOBEC3A inh	PolyA inhibitor	AHR activator	AHR act confirm	PXR counter
CCn1nnnc1NC(=O)c1cc(OC)c(OC)c(OC)c1	/	-6	-3	4	-6	128*	101*	11*
Cc1nc(C)c(C(=O)Nc2nc3c(C)cccc3s2)o1	-1	15	2	31	-3	25	/	/
C=CCc1cccc(C=NNC(=O)COc2ccc(-n3cnnn3)cc2)c1O	0	/	/	/	/	/	/	/
CCN(CC)c1ccc(C=NN2CCN(Cc3ccccc3)CC2)c(O)c1	7	/	/	/	/	/	/	/
COc1ccc(/C=N/NC(=O)c2nc(Cl)c(Cl)c(N)c2Cl)cc1COc1ccccc1F	/	-3	26	1	7	116*	99*	105*
Nn1c(-c2ccc(F)cc2)nc2ccccc2c1=O	0	-3	-8	2	-10	4	/	/
O=C(NNC(=O)C1CC1)c1cc2cc3ccccc3nc2s1	1	-2	6	-3	-11	110*	72*	12*
CCOC(=O)c1[nH]c(C)c(C(=O)Nc2cc(OC)ccc2OC)c1C	0	0	24	5	-8	10	/	/
O=C1C=C(c2ccc(Br)c3ccccc23)C[C@@H](c2ccc3c(c2)OCO3)C1	/	-2	-7	2	/	89*	95*	32*
C=CCCC(=O)Nc1nc(C)c(-c2csc(Nc3ccccc3OC)n2)s1	0	-6	16	4	0	101*	65*	31*
O=C(CCCC(=O)n1cnc2ccccc21)n1cnc2ccccc21	-1	-3	-2	-1	-3	1	/	/
Cc1cc(C)n(-c2nnc(C)n2N=Cc2ccco2)n1	2	/	/	/	/	/	/	/
O=C(NN=C1CCC(c2ccccc2)CC1)c1ccccc1-n1cccc1 (stereo not drawn)	-1	-10	3	-1	6	117*	4	9
CC1=C(C(=O)Nc2ccc(Br)cc2)C(c2ccco2)NC(=O)N1 (stereo not drawn)	2	5	4	0	18	107*	35	7
C/C(=N/Nc1ccc(F)cc1)c1ccc(Cl)s1	/	-4	-4	1	-5	84*	68*	/
C=CCNC(=O)CCC(=O)NNc1nc2ccccc2c2nc(-c3ccccc3)nn12	5	-2	-1	2	6	100*	61*	13*
Clc1cccc(-c2ccc(CNCc3ccccn3)o2)c1	-6	1	12	1	-3	121*	87*	24*
c1ccc(Nc2nc(-c3ccncc3)nc3ccccc23)cc1	-75	-9	12	-3	-28	19	/	/
C/C(C=NNc1nnc2c(n1)[nH]c1ccccc12)=C\c1ccco1	5	/	/	/	/	/	/	/
CC(C)n1c(O)c(N=Nc2ccc(Cl)c(C(=O)O)c2)c2ccccc21	15	-3	-6	-2	-3	7	/	/
CC(=NNc1nc(Nc2ccccc2)nc(N2CCOCC2)n1)c1cccs1	2	/	/	/	/	/	/	/
Cc1cc(NCCOCCO)n2ncc(-c3ccc(Cl)cc3)c2n1	-71	0	-19	2	-13	126*	142*	28*
CCc1ccc(N=Nc2ccc(O)c3[nH]cnc23)cc1	/	-2	-7	1	/	101*	93*	11*
CSc1nc(C)[nH]c(=O)c1C#N	2	-5	-5	-2	6	4	/	/
Fc1ccccc1C=NNc1nn[nH]n1	2	/	/	/	/	/	/	/
SMILES	UCH37 DUB inh	A3G deaminase	Arrestin-AP2 inh	APOBEC3A inh	PolyA inhibitor	AHR activator	AHR act confirm	PXR counter
CCCc1c(C(=O)Nc2ccc(N3CCOCC3)cc2)cnn1-c1ccccc1	-2	-5	17	3	10	83*	102*	12*
O=c1[nH]c(-[n+]2ccc3ccccc3c2)c(/C=N/N=C(\[O-])c2ccccc2)s1	/	0	12	-4	11	84*	50*	20*
Cc1ccc(-c2ccc(/C=N/NC(N)=S)o2)cc1	/	-4	2	-7	-13	100*	90*	13*
O=C(Nc1ccc2c(c1)OCO2)c1nn(-c2ccccc2)c(=O)c2ccccc12	3	2	7	2	-19	26	/	/
CCn1c(SCC(=O)N2CCCCCC2)nc2c([nH]c3ccccc32)c1=O	-3	-5	-9	1	-7	128*	102*	182*
Cc1nc(NC(=O)c2ccco2)sc1-c1csc(Nc2ccc(Cl)cc2Cl)n1	-4	-7	-3	3	-2	88*	75*	26*
COc1ccc(NS(=O)(=O)c2ccc3oc(Nc4ccc5c(c4)OCCO5)nc3c2)cc1	2	0	9	-2	3	87*	60*	19*
CC(CCc1ccc2c(c1)OCO2)=NNC(=O)c1ccc(C)cc1C	-2	/	/	/	/	/	/	/
COc1cccc(C=NNC(=O)c2cccc([N+](=O)[O-])c2)c1OS(=O)(=O)c1ccccc1	1	/	/	/	/	/	/	/
Cc1ccccc1-c1nc(-c2ccc(Br)o2)no1	2	26	-6	2	-7	102*	127*	49*
CCCNC(=O)c1ccc(COc2cccc3ccccc23)o1	1	-9	12	-4	-21	31	/	/
Cc1cccc(NC(=O)CCC(=O)NN=Cc2cccnc2)c1	-1	/	/	/	/	/	/	/
O=C(NN=Cc1ccccc1[N+](=O)[O-])c1ccc2nc[nH]c2c1	6	/	/	/	/	/	/	/
Cc1ccc(SCC(=O)c2c(C)[nH]c3ccccc23)cc1	-2	-6	0	-1	-9	43	/	/
C/C(=N/NC(=S)Nc1cccc(C)c1)c1cccc([N+](=O)[O-])c1	/	-9	11	-4	-7	106*	83*	100*
CC(=NNC(=O)c1ccc(Br)cc1)c1ccccc1	-2	/	/	/	/	/	/	/
Cc1cccc(C(=O)Oc2ccc(C=NNC(=O)Cc3ccc([N+](=O)[O-])cc3)cc2)c1	1	/	/	/	/	/	/	/
Cc1ccnc(NC(=O)CSc2cc(=O)n(C)c3ccccc23)c1	1	-3	-2	-1	-8	39	/	/
Cc1cccc(NC(=O)C2CC(=O)N/C(=N/N=Cc3ccco3)S2)c1 (stereo not drawn)	0	/	/	/	/	/	/	/
